Experimental data from different studies.
Lines come from different studies, so protocols differ.
Target: Homeodomain-interacting protein kinase 4 (HIPK4, Homo sapiens, UniProt Q8NE63)
Residues used in one study (Q8NE63 1-616): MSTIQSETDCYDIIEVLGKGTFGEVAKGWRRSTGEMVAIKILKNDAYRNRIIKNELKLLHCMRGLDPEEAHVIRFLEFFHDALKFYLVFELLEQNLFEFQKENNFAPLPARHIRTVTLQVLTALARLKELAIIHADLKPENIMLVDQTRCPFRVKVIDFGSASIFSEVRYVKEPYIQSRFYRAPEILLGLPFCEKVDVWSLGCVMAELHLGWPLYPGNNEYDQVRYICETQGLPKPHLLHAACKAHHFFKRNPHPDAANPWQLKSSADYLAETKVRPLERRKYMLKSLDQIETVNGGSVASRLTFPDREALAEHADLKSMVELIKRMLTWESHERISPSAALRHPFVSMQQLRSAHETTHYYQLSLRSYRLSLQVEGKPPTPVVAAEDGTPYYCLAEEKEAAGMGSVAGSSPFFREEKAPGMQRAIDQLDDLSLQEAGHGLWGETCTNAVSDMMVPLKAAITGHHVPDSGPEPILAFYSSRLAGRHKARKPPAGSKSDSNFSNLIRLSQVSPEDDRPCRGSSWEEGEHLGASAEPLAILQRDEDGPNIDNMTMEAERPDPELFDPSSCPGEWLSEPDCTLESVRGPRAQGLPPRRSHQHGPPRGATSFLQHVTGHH

N[C@H]1CCN(c2nccc(-c3cnn4ncccc34)n2)C1
remaining binding (binding; 1 µM): 33%

C[C@@H](c1ccc(-n2cnc3c(N)ncnc32)cc1)N1CCc2nn(C)c(Cc3ccccc3)c2C1=O
remaining binding (binding, competition with immobilised ligand; 0.1 µM): 100%

Nc1c(C(=O)NCc2ccc(C(=O)NCCCC3CCCCC3)cc2)cnn1-c1ccccc1
remaining binding (cell-free assay, competition with immobilised ligand; 0.1 µM): 100%

CCN1CCN(Cc2ccc(C(=O)Nc3ccc(C)c(Oc4ccc5c(c4)CC(=O)N5)c3)cc2C(F)(F)F)CC1
remaining binding (binding, competition with immobilised ligand; 1 µM): 100%

Cn1cc(Cl)c2c(Oc3c(F)cc(Nc4cc(Cl)nc(N)n4)cc3F)ccnc21
remaining binding (cell-free assay, competition with immobilised ligand; 0.1 µM): 100%

Cc1cnc(Nc2ccc(C(=O)N3CCC(N4CCCC4)CC3)cc2)nc1-c1cc2ccccc2s1
remaining binding (binding, competition with immobilised ligand; 1 µM): 1.3%

F[C@@H]1CCN(c2nccc(-c3cnn4ncccc34)n2)C1
remaining binding (binding; 1 µM): 90%

COc1ccc2c(c1)O[C@@H](c1ccc(OC)c(OC)c1)C[C@H]2NC(=O)C1(c2ccc3c(c2)OC(F)(F)O3)CC1
remaining binding (cell-free assay, competition with immobilised ligand; 1 µM): 51%

COc1cnc(Nc2cccc(S(N)(=O)=O)c2)nc1N1CCN(c2ccccc2)C(=O)C1
remaining binding (binding, competition with immobilised ligand; 1 µM): 91%

C[C@@H]1CCN(c2nccc(-c3cnn4ncccc34)n2)C1
remaining binding (binding; 1 µM): 92%

CN(c1ccnc(CNc2nc(Nc3ccc4c(c3)CC(=O)N4)ncc2C(F)(F)F)n1)S(C)(=O)=O
remaining binding (cell-free assay, competition with immobilised ligand; 1 µM): 35%

O=C(NCC1CCOCC1)c1n[nH]cc1NC(=O)c1c(F)cccc1F
remaining binding (binding, competition with immobilised ligand; 1 µM): 78%

Cc1c[nH]c2nccc(Oc3c(F)cc(Nc4cc(Cl)nc(N)n4)cc3F)c12
remaining binding (cell-free assay, competition with immobilised ligand; 0.1 µM): 100%

Cc1cnn2ncc(-c3ccnc(N(C)C)n3)c2c1
remaining binding (binding; 1 µM): 77%

FC(F)(F)Oc1cccc(-c2cnc3ccc(-c4ccncc4)nn23)c1
remaining binding (cell-free assay, competition with immobilised ligand; 5 µM): 5.2%

CN(C)c1nccc(-c2cnn3ncccc23)n1
remaining binding (binding; 1 µM): 75%

CN(C)CC#Cc1ccc(OCCCc2sc(N3CCc4cccc(C(=O)Nc5nc6ccccc6s5)c4C3)nc2C(=O)O)c(F)c1
remaining binding (cell-free assay, competition with immobilised ligand; 1 µM): 100%

O=C(NCCCN1CCOCC1)c1ccc(Nc2nccc(-c3cc4ccccc4s3)n2)cc1
remaining binding (binding, competition with immobilised ligand; 1 µM): 5.8%

Cc1cc(C)c(-n2ccn3nc(-c4cccnc4)cc23)cc1NC(=O)c1cc(C#N)cc(S(F)(F)(F)(F)F)c1
remaining binding (cell-free assay, competition with immobilised ligand; 0.1 µM): 95.6%

CN(CCCC(F)(F)F)c1nccc(-c2cnn3ncccc23)n1
remaining binding (binding; 1 µM): 95%

O=C(c1ccc(Nc2ncc(Cl)c(-c3ccc(Cl)s3)n2)cc1)N1CCC(N2CCCC2)CC1
remaining binding (binding, competition with immobilised ligand; 1 µM): 3.6%

CNC(=O)[C@@H]1CC[C@@H](n2c(-c3ccc4cnccc4c3)nc3ccc(C(=O)NCc4cccc(C(N)=O)c4)cc32)C1
remaining binding (binding, competition with immobilised ligand; 1 µM): 100%
